The source of these data is ChEMBL document CHEMBL4411342, “Pyrrolomycins as antimicrobial agents. Microwave-assisted organic synthesis and insights into their antimicrobial mechanism of action” (Bioorg Med Chem, 2019).

For test [1], the system named is Staphylococcus aureus. Put plainly: Antibiofilm activity against Staphylococcus aureus ATCC 25923 after 24 hrs by crystal violet staining based assay. The conditions noted are these: ATCC 25923, 24 h. The test is classed as functional, organism-based. Put shortly:
(§1)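 Overnight TSB + 2% w/v glucose cultures (37 °C, 24 h) diluted to 0.5 McFarland, inoculated into 96-well plates of TSB/2% glucose with compound (100 µg/mL screen, or 100–0.001 µM for IC50). Static 37 °C, 24 h; wells PBS-washed, 0.1% crystal violet 30 min, solubilized in 33% acetic acid, OD 540 nm. % inhibition vs growth control; duplicates, ≥3 independent experiments.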

Another test deals with Pseudomonas aeruginosa. The test can be described thus: Antibiofilm activity against Pseudomonas aeruginosa ATCC 15442 after 24 hrs by crystal violet staining based assay. The test is classed as functional, organism-based. Particulars: ATCC 15442, 24 h. Put shortly:
as §1

The target in the next test is T1, Sortase A (Staphylococcus aureus, UniProt Q9S446).
T1 sequence (Q9S446 whole entry): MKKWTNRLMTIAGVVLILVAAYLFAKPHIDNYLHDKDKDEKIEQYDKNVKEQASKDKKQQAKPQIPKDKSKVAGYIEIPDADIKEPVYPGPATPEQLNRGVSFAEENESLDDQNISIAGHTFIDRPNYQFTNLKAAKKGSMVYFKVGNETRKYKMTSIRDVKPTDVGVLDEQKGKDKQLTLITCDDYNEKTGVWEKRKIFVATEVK
Put plainly: Inhibition of Staphylococcus aureus SrtA using dabcyl-QALPETGEE-edans as substrate preincubated for 1 hr followed by substrate addition and measured at 1 min interval for 1 hr by fluorescence assay. Put shortly:
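Recombinant S. aureus SrtA (10 µM) preincubated 1 h at 37 °C in 50 mM Tris-HCl, 5 mM CaCl2, 150 mM NaCl, pH 7.5 with increasing inhibitor levels; FRET peptide added to 50 µM final. Cleavage fluorescence read at ex 350/em 495 nm; progress curves used for IC50. Stocks 10 mM in DMSO; berberine chloride positive control, enzyme-free substrate negative control.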

Test [2] has as its system Staphylococcus aureus. The test can be described thus: Inhibition of Staphylococcus aureus AtlA assessed as reduction in enzyme activity at 1 uM measured after 24 hrs y methylene blue staining based zymography relative to control. Put shortly: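 Spent medium from 24 h static S. aureus cultures (1 µM compound; untreated and 0.1% DMSO controls) was centrifuged, and the supernatant was lyophilized and resuspended in Tris-HCl pH 7.4. Proteins were run on 12% SDS-PAGE containing 1 mg/mL Micrococcus lysodeikticus cells. The gel was renatured (Triton X-100 buffer, 37 °C, 16–48 h) and stained with 0.1% methylene blue. Clear bands were quantified by densitometry as lysozyme µg equivalents, in triplicate.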

Test [3] concerns Staphylococcus aureus. The test can be described thus: Inhibition of Staphylococcus aureus AtlA assessed as reduction in biofilm formation at 1 uM measured after 24 hrs. Put shortly:
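S. aureus overnight culture (TSB + 2% glucose, 37 °C, 200 rpm) inoculated 1:100 into TSB/2% glucose containing 1 µM compound (from DMSO stock) in 24-well plates. Static incubation at 37 °C for 24 h. Biofilm inhibition is expressed relative to untreated cultures. Untreated and 0.1% DMSO controls. Triplicate cultivations.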

Usually IC50 stands for the point on the concentration scale where inhibition reaches its midpoint. A lower IC50 goes with inhibition by little substance. In the case of `O=C(c1cc(Cl)cc(Cl)c1O)c1[nH]c(Cl)c(Br)c1Cl`, the results for the IC50 in the test on Staphylococcus aureus [1], with Pseudomonas aeruginosa and against Sortase A were 0.0247 µM, 18.6 µM and 160 µM, respectively.
For `O=C(c1cc(Cl)c(Cl)[nH]1)c1cc(Cl)cc(Cl)c1O` the same measures were 0.92 µM, 236 µM and 300 µM.
What is called inhibition is the relative decrease from the control value, in per cent. Consider `O=C(c1cc(Br)cc(Br)c1O)c1[nH]c(Br)c(Br)c1Br`, for which the 50% inhibitory concentration (IC50) in the test on Staphylococcus aureus [1] is 0.0034 µM; in the test on Pseudomonas aeruginosa, 74.8 µM; against Sortase A, 140 µM. Besides, in the test with Staphylococcus aureus [2], the fold change (FC) stood at 2. Further, the inhibition in the test on Staphylococcus aureus [3] is below 80%.
For the compound `O=C(c1cc(Cl)cc(Cl)c1O)c1[nH]c(Cl)c(Cl)c1Br`, the IC50 was 0.1 µM with Staphylococcus aureus [1], 170 µM with Pseudomonas aeruginosa and 130 µM against Sortase A.
`O=C(c1cc(Cl)cc(Cl)c1O)c1[nH]c(Br)c(Br)c1Br`: the IC50 is 20.3 µM in the test with Staphylococcus aureus [1], 106 µM with Pseudomonas aeruginosa and 130 µM on Sortase A.
`O=C(c1cc(Br)ccc1O)c1[nH]c(Br)c(Cl)c1Br`: the half-inhibitory concentration (IC50) worked out at 0.0087 µM in the test on Staphylococcus aureus [1], 78.9 µM with Pseudomonas aeruginosa and 250 µM on Sortase A. Further, in the test on Staphylococcus aureus [2], the fold change (FC) came to 2. In addition, in the test on Staphylococcus aureus [3], the inhibition was below 80%.
